Bioassay records as filed in PubChem.
Compounds with a hit are over-represented: about 2.9% of the library has one in this group of screens.
SUMO Mot1 rescue – blocks SUMOylation pathway, rescuing yeast Mot1-301 growth. 320,000 tested, 1% active. growth rescue, % at 18.8 µM. AID 2716. S. cerevisiae Mot1-301 growth rescue, ATP luminescence, 38.5C; percent above DMSO median, 100 means doubled;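 active means every valid replicate shows activation above 250% relative to neutral control wells; inactive means the rest, any valid replicate at or below 250%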;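 further: OY570 slx delta 5 strain wells were the positive control but not used for scaling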
NALP3 yeast inh – NALP3 inhibition in yeast. 330,000 tested, 0.39% active. Yeast reconstituted NLRP3/ASC/caspase-1, beta-gal luminescence, 24 h. inhibition, % at 10 µM. AID 2825;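 active means inhibition of 50% or more; inactive means inhibition below 50%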;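 further: plate controls were induced DMSO wells for no effect and uninduced yeast grown without galactose for full effect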
IMP-1 inhibitor – inhibitors of Pseudomonas aeruginosa IMP-1 metallo-beta-lactamase | 290,000 tested, 0.45% active | purified IMP-1, nitrocefin hydrolysis, epi-absorbance fluorescence | inhibition, % at 5.6 µM;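 active means inhibition above the mean plus 3 SD of all compounds in the same screening run, cut at about 4.5% in these data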;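 further: 0% = IMP-1 with DMSO and 100% = DMSO wells lacking enzyme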
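Test system: recombinant IMP-1 enzyme, purified / Medium: HEPES buffer pH 7.1 with ZnSO4 and Brij 35 / Doses: single dose, 5.6 µM / Times: 25 °C, 15 min preincubation, 25 min reaction / Detection: Epi-absorbance via hydrolysed-nitrocefin quenching of white-plate fluorescence, 480/530 nm, EDTA stop / Evaluation: percent inhibition from optical density relative to buffer-blank wells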
PolyA inhibitor – inhibitors of polyadenylation in S. cerevisiae. S. cerevisiae SKY197-pL101 polyadenylation reporter, beta-gal luminescence; efflux-impaired pdr1/pdr3 knockout yeast; score 100 = 6 SD above DMSO. activity score, % at 12 µM. 300,000 tested, 0.02% active. AID 1875;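 active means lowest replicate activity score at least 50, where 100 means six control SD above control mean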;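 further: yeast exposed to compound for 9 h at 30 °C; higher score means more reporter readthrough which indicates perturbed polyadenylation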
VIM-2 inhibitor – blocks Pseudomonas aeruginosa VIM-2 metallo-beta-lactamase; purified VIM-2, nitrocefin hydrolysis, epi-absorbance fluorescence; inhibition, % at 5.6 µM; 290,000 tested, 0.89% active; AID 1527;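 active means inhibition above the mean of all tested compounds plus 3 SD, cutoff set per screening run, cut at about 7.5% in these data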;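 further: red hydrolysis product quenches plate fluorescence so inhibitors raise well fluorescence; 0% = enzyme with DMSO and 100% = DMSO without enzyme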
NALP1 yeast inh – inhibitors of NALP1 inflammasome in yeast. S. cerevisiae NALP1/ASC/caspase-1 growth, X-gal OD620, 72 h. inhibition, % at 10 µM. 280,000 tested, 0.61% active; in the data active means inhibition mostly above about 24%, no sharp cut-off; inactive means mostly below about 32%
Starred values were filed as active, the others as inactive.

What do the screens show for `COc1ccc(C(=O)Nc2ccccc2C(=O)NC(C)C)cc1OC`?
SUMO Mot1 rescue: 4.4; NALP3 yeast inh: 20.3; IMP-1 inhibitor: -0.3; PolyA inhibitor: -20.1; VIM-2 inhibitor: -2.8; NALP1 yeast inh: 36.5*

Results for CCc1cc2c(NCC(=O)O)ncnc2s1 ?
SUMO Mot1 rescue: -15.3; NALP3 yeast inh: 1.2; IMP-1 inhibitor: -4.5; PolyA inhibitor: -7.9; VIM-2 inhibitor: -2.5; NALP1 yeast inh: 39.4*

How did Cc1nnc(SCc2cc(=O)[nH]c(/N=C(\N)Nc3ccccc3)n2)s1 do in these assays?
SUMO Mot1 rescue: 247.4; NALP3 yeast inh: -0.2; IMP-1 inhibitor: 0.0; PolyA inhibitor: 4.9; VIM-2 inhibitor: 1.0; NALP1 yeast inh: 18.6

What do the screens show for `Cc1ccc(C)c(N2CCN(C(=O)CCCN3C(=S)NC(C)(C)CC3C)CC2)c1` (stereo not drawn)?
SUMO Mot1 rescue: -10.5; NALP3 yeast inh: 12.8; IMP-1 inhibitor: -3.7; PolyA inhibitor: 12.8; VIM-2 inhibitor: -2.4; NALP1 yeast inh: 3.3

Results for CN(CC(=O)Nc1ccc(Cl)c(C(F)(F)F)c1)C(=O)/C=C/c1cccs1 ?
SUMO Mot1 rescue: 8.3; NALP3 yeast inh: -9.9

How did Cc1c(C(=O)NCc2ccccn2)oc2ccc(Br)cc12 do in these assays?
SUMO Mot1 rescue: 24.0; NALP3 yeast inh: 25.4; PolyA inhibitor: -16.2

How did Cc1ccc(S(=O)(=O)NNC(=O)C2COc3ccccc3O2)cc1C (stereo not drawn) do in these assays?
SUMO Mot1 rescue: 24.6; NALP3 yeast inh: -4.2; IMP-1 inhibitor: -3.4; PolyA inhibitor: 11.1; VIM-2 inhibitor: -0.3; NALP1 yeast inh: 39.8*

Results for O=C1CC(N2CCC(c3nc4ccccc4[nH]3)CC2)C(=O)N1c1ccccc1F (stereo not drawn) ?
SUMO Mot1 rescue: 23.6; NALP3 yeast inh: -4.6; IMP-1 inhibitor: -3.5; PolyA inhibitor: 10.3; VIM-2 inhibitor: -3.9; NALP1 yeast inh: 31.5*

How did CCOC(=O)C(NC(=O)c1ccc(OC)cc1)(N1CCOCC1)C(F)(F)F (stereo not drawn) do in these assays?
SUMO Mot1 rescue: -7.3; NALP3 yeast inh: -3.4; IMP-1 inhibitor: -4.7; PolyA inhibitor: 21.6; VIM-2 inhibitor: -3.0; NALP1 yeast inh: -1.7

Results for Cc1ccc(C)c(-n2c(-c3ccc4c(c3)OCO4)n[nH]c2=S)c1 ?
SUMO Mot1 rescue: 96.8; NALP3 yeast inh: 18.1; IMP-1 inhibitor: -2.9; PolyA inhibitor: -4.2; VIM-2 inhibitor: -1.6; NALP1 yeast inh: -15.6

What do the screens show for `Cc1cccc(-n2c(SCc3cc(=O)n4ccsc4n3)nc3ccccc32)c1`?
SUMO Mot1 rescue: -15.7; NALP3 yeast inh: 1.5; IMP-1 inhibitor: 5.0*; PolyA inhibitor: -2.8; VIM-2 inhibitor: -0.6; NALP1 yeast inh: -3.6

How did O=C1NC[C@H](Cc2ccc(O)cc2)N(CCc2cccc3ccccc23)C1=O do in these assays?
SUMO Mot1 rescue: -7.4; NALP3 yeast inh: 10.2; PolyA inhibitor: 6.4

What do the screens show for `Cc1cccc(N2CCN(C(=O)CCN3C(=S)NC(C)(C)CC3C)CC2)c1C` (stereo not drawn)?
SUMO Mot1 rescue: 614.2*; NALP3 yeast inh: 10.7; IMP-1 inhibitor: -1.7; PolyA inhibitor: -1.9; VIM-2 inhibitor: -1.0; NALP1 yeast inh: -6.3

What do the screens show for `Cc1ccc(Nc2nc(N)[nH]c(=O)c2N=O)cc1`?
SUMO Mot1 rescue: -17.3; NALP3 yeast inh: 8.1; IMP-1 inhibitor: -4.0; PolyA inhibitor: 15.7; VIM-2 inhibitor: 1.0; NALP1 yeast inh: 5.7

What do the screens show for `COc1ccc(-c2cc(-c3ccccc3)c(C#N)c(S(C)=O)n2)cc1` (stereo not drawn)?
SUMO Mot1 rescue: 95.5; NALP3 yeast inh: 1.8; IMP-1 inhibitor: -0.3; PolyA inhibitor: -16.4; VIM-2 inhibitor: 1.3; NALP1 yeast inh: 15.5

How did CCOc1ccc(C(C)=O)cc1Cn1nc(C(=O)O)c2ccccc2c1=O do in these assays?
SUMO Mot1 rescue: -0.3; NALP3 yeast inh: 3.0; IMP-1 inhibitor: -2.9; PolyA inhibitor: 19.2; VIM-2 inhibitor: 9.8*; NALP1 yeast inh: -7.0

Results for CC(=O)c1ccc(N2CCN(C(=O)CCCn3c(=S)[nH]c4cc5c(cc4c3=O)OCO5)CC2)cc1 ?
SUMO Mot1 rescue: 298.0*; NALP3 yeast inh: 3.4; IMP-1 inhibitor: -2.5; VIM-2 inhibitor: -2.3; NALP1 yeast inh: -7.5
